From ChEMBL document CHEMBL5316274 (J Med Chem, 2023)
The source made the active and inactive calls. No cut-off for these calls is given here.

What was measured:
[1] = biological target: Mu-type opioid receptor (Mus musculus) (UniProt P42866); assay: Binding affinity to mouse mu opioid receptor expressed in CHO cell membrane assessed as stimulation of [35S]-GTPgammaS binding by measuring maximal efficacy incubated for 1.5 hrs by scintillation spectroscopy analysis relative DAMGO; format: cell membranes
How it was run: (§1)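 MOR [35S]GTPγS functional assay in MOR-CHO membranes (Bmax about 2.5–4 pmol/mg). Efficacy is expressed as % of the maximal stimulation by full agonist DAMGO.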

[2] = biological target: Kappa-type opioid receptor (Mus musculus) (UniProt P33534); assay: Binding affinity to mouse kappa opioid receptor expressed in CHO cell membrane assessed as stimulation of [35S]-GTPgammaS binding by measuring maximal efficacy incubated for 1.5 hrs by scintillation spectroscopy analysis relative U50488H; format: cell membranes; conditions: filed as modulator
How it was run: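 KOR [35S]GTPγS functional assay in KOR-expressing CHO membranes. Efficacy is expressed as % of the maximal stimulation by full agonist U50,488H, with EC50 also determined. Mean of at least three independent experiments.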

[3] = biological target: Kappa-type opioid receptor (Mus musculus) (UniProt P33534); assay: Binding affinity to mouse kappa opioid receptor expressed in CHO cell membrane assessed as stimulation of [35S]-GTPgammaS binding by measuring maximal efficacy incubated for 1.5 hrs by scintillation spectroscopy analysis relative SNC80; format: cell membranes
Mus musculus [4] = assay: Antinociceptive activity in sc dosed Swiss Webster mouse assessed as inhibition of morphine induced latency to tail withdrawal preincubated for 5 mins followed by morphine addition and measured after 20 mins by warm water tail immersion assay; format: functional; conditions: 25 min
How it was run: (§2)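 Male Swiss-Webster mice (n = 5). Compound is given s.c. at time 0 (10 mg/kg in the single-dose screen, a dose range for AD50), and morphine 10 mg/kg follows 5 min later. Tail flick is tested in 56 ± 0.1 °C water 20 min after morphine and scored as % MPE. Saline and morphine alone are the controls.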

Mus musculus [5] = assay: Effect of compound on chronic morphine pelleted Swiss Webster mouse model assessed as decrease in wet-dog shake symptom at 50 mg/kg, sc and measured for 20 mins by withdrawal assay; format: functional, organism-based
Mus musculus [6] = assay: Effect of compound on chronic morphine pelleted Swiss Webster mouse model assessed as decrease in jump symptom at 50 mg/kg, sc and measured for 20 mins by withdrawal assay; format: functional, organism-based
Mus musculus [7] = assay: Effect of compound on chronic morphine pelleted Swiss Webster mouse model assessed as decrease in paw tremors symptom at 50 mg/kg, sc and measured for 20 mins by withdrawal assay; format: functional, organism-based
Mus musculus [8] = assay: Antinociceptive activity in Swiss Webster mouse assessed as increase in latency to tail withdrawal at 10 mg/kg, sc observed for 20 mins by warm water tail immersion assay; format: functional, organism-based
How it was run: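 Male Swiss-Webster mice (23–35 g, 7–8 weeks), n = 5. Compound given 10 mg/kg s.c. at time 0. Tail-flick latency is measured in 56 ± 0.1 °C water and expressed as % maximum possible effect against saline vehicle.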

Mu-type opioid receptor [9] = biological target: T1, Mu-type opioid receptor (Mus musculus, UniProt P42866); assay: Binding affinity to mouse mu opioid receptor expressed in CHO cell membrane assessed as inhibition constant incubated for 1.5 hrs by competitive radioligand binding assay; format: cell membranes
[10] = biological target: Kappa-type opioid receptor (Mus musculus, UniProt P33534); assay: Binding affinity to mouse kappa opioid receptor expressed in CHO cell membrane assessed as inhibition constant incubated for 1.5 hrs by competitive radioligand binding assay; format: cell membranes
Mu-type opioid receptor [11] = biological target: T1, Mu-type opioid receptor; assay: Binding affinity to mouse mu opioid receptor expressed in CHO cell membrane assessed as [35S]GTPgammaS binding incubated for 1.5 hrs by liquid scintillation counter analysis; format: cell membranes; how it was run: as §1
Mus musculus [12] = species on record: Mus musculus; assay: Selectivity ratio, ratio of Ki for binding affinity to mouse kappa opioid receptor expressed in CHO cell membrane to Ki for binding affinity to mouse mu opioid receptor expressed in CHO cell membrane
[13] = Selectivity ratio, ratio of Ki for binding affinity to human delta opioid receptor expressed in CHO cell membrane to Ki for binding affinity to mouse mu opioid receptor expressed in CHO cell membrane
Mus musculus [14] = assay: Antinociceptive activity in Swiss Webster mouse assessed as inhibition of morphine induced latency to tail withdrawal at 10 mg/kg, sc preincubated for 5 mins followed by morphine addition and measured after 20 mins by warm water tail immersion assay; format: functional, organism-based; conditions: time 25.0 min; how it was run: as §2
Mus musculus [15] = assay: Effect of compound on chronic morphine pelleted Swiss Webster mouse model assessed as decrease in wet-dog shake symptom at 1 mg/kg, sc and measured for 20 mins by withdrawal assay; format: functional, organism-based
How it was run: (§3)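 Male Swiss-Webster mice made dependent with chronic morphine pellets. Compound is injected and wet-dog shakes, paw tremors and jumps are counted over 20 min after each injection.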

Mus musculus [16] = assay: Effect of compound on chronic morphine pelleted Swiss Webster mouse model assessed as decrease in jump symptom at 1 mg/kg, sc and measured for 20 mins by withdrawal assay; format: functional, organism-based; how it was run: as §3
Mus musculus [17] = assay: Effect of compound on chronic morphine pelleted Swiss Webster mouse model assessed as decrease in paw tremors symptom at 1 mg/kg, sc and measured for 20 mins by withdrawal assay; format: functional, organism-based; how it was run: as §3
[18] = biological target: Mu-type opioid receptor (Mus musculus) (UniProt P42866); assay: Agonist activity at mouse mu opioid receptor expressed in CHO cells co-expressing Gqi5 assessed as increase in intracellular calcium level incubated for 15 mins by Calcium flux assay; format: functional, cell-based
How it was run: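 MOR-CHO cells transiently transfected with Gqi5 (4 h at 37 °C, 5% CO2), replated and used 48 h post-transfection. Cells are loaded with fluo-4 AM plus probenecid in HBSS–HEPES buffer for 45 min, then exposed to compound for 15 min (agonist mode 0.3 nM to 3 μM). For antagonist mode DAMGO is then added. Fluorescence (RFU) is read for 90 s and peak values are taken. IC50 comes from non-linear regression. Triplicates, at least four experiments.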

Mu-type opioid receptor [19] = biological target: T1, Mu-type opioid receptor; assay: Antagonist activity at mouse mu opioid receptor expressed in CHO cells co-expressing Gqi5 assessed as inhibition of DAMGO induced increase in intracellular calcium flux incubated for 15 mins by Calcium flux assay; format: functional, cell-based
How it was run: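 MOR-CHO cells transiently transfected with Gqi5 (4 h at 37 °C, 5% CO2), replated and used 48 h post-transfection. For antagonist mode DAMGO is then added. Fluorescence (RFU) is read for 90 s and peak values are taken. IC50 comes from non-linear regression. Triplicates, at least four experiments.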

[20] = Protein binding in human plasma at 10 uM and measured upto 24 hrs by equilibrium dialysis based MS analysis; format: ADME, cell-free
[21] = Protein binding in rat plasma at 10 uM and measured upto 24 hrs by equilibrium dialysis based MS analysis; format: ADME, cell-free
[22] = biological target: Voltage-gated inwardly rectifying potassium channel KCNH2 (Homo sapiens, UniProt Q12809); assay: Inhibition of human ERG expressed in CHO-K1 cells with holding potential of -80 mV by automated patch clamp assay; conditions: CHO-K1 cells expressing human ERG
[23] = Efflux ratio of apparent permeability in human Caco-2 cells; format: ADME, cell-based
[24] = Metabolic stability in human liver microsomes assessed as half life; format: ADME, Microsome
How it was run: (§4)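 Human or rat liver microsomal stability, run by a contract lab. Half-life and hepatic CLint are reported.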

[25] = Metabolic stability in rat liver microsomes assessed as half life; format: ADME, Microsome; how it was run: as §4
Mus musculus [26] = assay: Effect of compound on chronic morphine pelleted Swiss Webster mouse model assessed as decrease in wet-dog shake symptom at 10 to 80 mg/kg, sc and measured for 20 mins by withdrawal assay; format: functional, organism-based; conditions: dose 10-80 mg/kg; how it was run: as §3
Mus musculus [27] = assay: Effect of compound on chronic morphine pelleted Swiss Webster mouse model assessed as decrease in jump symptom at 40 mg/kg, sc and measured for 20 mins by withdrawal assay; format: functional, organism-based; how it was run: as §3
Mus musculus [28] = assay: Effect of compound on chronic morphine pelleted Swiss Webster mouse model assessed as decrease in paw tremors symptom at 10 to 80 mg/kg, sc and measured for 20 mins by withdrawal assay; format: functional, organism-based; conditions: dose 10-80 mg/kg; how it was run: as §3

SMILES	Emax [1] [%]	Ki (Mu-type opioid receptor [9]) [nM]	Ki [10] [nM]	EC50 (Mu-type opioid receptor [11]) [nM]	Ratio Ki (Mus musculus [12])	Ratio Ki [13]	Activity (Mus musculus [14])	further results
O=C(N[C@H]1CC[C@@]2(O)[C@H]3Cc4ccc(O)c5c4[C@@]2(CCN3CC2CC2)[C@H]1O5)c1cccc2cc[nH]c12	19.1							Emax [2]: 48.3%; Emax ([3]; filed as modulator): 76.8%; ED50 (Mus musculus [4]): 2.07 mg/kg; Activity (Mus musculus [5]): inactive; Activity (Mus musculus [6]): inactive; Activity (Mus musculus [7]): Active
Cc1c[nH]c2c(C(=O)N[C@@H]3CC[C@@]4(O)[C@H]5Cc6ccc(O)c7c6[C@@]4(CCN5CC4CC4)[C@H]3O7)cccc12		0.46	1.01	1.22				Activity (Mus musculus [8]): Active; Emax ([1]; filed as modulator): 44%
O=C(N[C@@H]1CC[C@@]2(O)[C@H]3Cc4ccc(O)c5c4[C@@]2(CCN3CC2CC2)[C@H]1O5)c1cccc2c([N+](=O)[O-])c[nH]c12		0.54	0.8	1.13	1.5	47.5		Activity (Mus musculus [8]): Active; Emax ([1]; filed as modulator): 60.9%
CC(C)c1c[nH]c2c(C(=O)N[C@@H]3CC[C@@]4(O)[C@H]5Cc6ccc(O)c7c6[C@@]4(CCN5CC4CC4)[C@H]3O7)cccc12	36.2	0.89	0.98	1.73	1.1	22.2	inactive	
O=C(N[C@H]1CC[C@@]2(O)[C@H]3Cc4ccc(O)c5c4[C@@]2(CCN3CC2CC2)[C@H]1O5)c1cccc2c(C3CCCC3)c[nH]c12	12.3	2.66	21.1	2.05	7.9	10.6	inactive	
O=Cc1c[nH]c2c(C(=O)N[C@@H]3CC[C@@]4(O)[C@H]5Cc6ccc(O)c7c6[C@@]4(CCN5CC4CC4)[C@H]3O7)cccc12	21.3	0.69	4.03	1.19	5.8	< 35.1	inactive	
C=CCN1CC[C@]23c4c5ccc(O)c4O[C@H]2C(=O)CC[C@@]3(O)[C@H]1C5								Activity (Mus musculus [15]): Active; Activity (Mus musculus [16]): Active; Activity (Mus musculus [17]): Active
N#Cc1c[nH]c2c(C(=O)N[C@@H]3CC[C@@]4(O)[C@H]5Cc6ccc(O)c7c6[C@@]4(CCN5CC4CC4)[C@H]3O7)cccc12	38.8	0.38	1	3.07	2.7	67.4	inactive	
O=C(N[C@H]1CC[C@@]2(O)[C@H]3Cc4ccc(O)c5c4[C@@]2(CCN3CC2CC2)[C@H]1O5)c1cccc2c(-c3ccccc3)c[nH]c12	5.57	2.37	13.4	1.85	5.7	6.3	inactive	
Cc1cc2cccc(C(=O)N[C@H]3CC[C@@]4(O)[C@H]5Cc6ccc(O)c7c6[C@@]4(CCN5CC4CC4)[C@H]3O7)c2[nH]1.Cl	12	0.59	2.1	3.86	3.6		Active	Emax [2]: 73.9%; Emax [3]: 26.7%; ED50 (Mus musculus [4]): 10.6 mg/kg; Activity [18]: inactive; IC50 (Mu-type opioid receptor [19]): 87.5 nM; PPB [20]: 99%; PPB [21]: 96%; IC50 [22]: 0.14 nM; Ratio [23]: 2.2; t1/2 [24]: > 1 h; t1/2 [25]: > 1 h; Activity (Mus musculus [26]): inactive; Activity (Mus musculus [27]): Active; Activity (Mus musculus [28]): Active
O=C(N[C@@H]1CC[C@@]2(O)[C@H]3Cc4ccc(O)c5c4[C@@]2(CCN3CC2CC2)[C@H]1O5)c1cccc2cc(-c3ccccc3)[nH]c12	10.2	3.26	1.14	5.44	0.4	7.3	inactive	
CC(=O)Nc1c[nH]c2c(C(=O)N[C@H]3CC[C@@]4(O)[C@H]5Cc6ccc(O)c7c6[C@@]4(CCN5CC4CC4)[C@H]3O7)cccc12	9.97	0.23	2.1	1.48	9.4	23	inactive	
O=C(N[C@@H]1CC[C@@]2(O)[C@H]3Cc4ccc(O)c5c4[C@@]2(CCN3CC2CC2)[C@H]1O5)c1cccc2c(Cl)c[nH]c12		0.62		1.05	0.5	7.2		Activity (Mus musculus [8]): Active; Emax ([1]; filed as modulator): 59.5%
